# Compound activity as filed in PubChem.
# MC4R antagonist = blocks human MC4R cAMP signaling; MC4R-expressing cells, MTII-stimulated cAMP, LANCE TR-FRET; inhibition, % at 6.5 µM; actives 0.48% (n = 360,000); AID 540295;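 active = inhibition above its plate's cutoff, the mean of tested wells on that plate plus 3 SD, cut at about 29% in these data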
#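 Test system: U2OS cells stably expressing human melanocortin 4 receptor (MC4R); also added: Melanotan II challenge; compound: 6.5 µM single dose; timing: 30-min compound preincubation, 1-h Melanotan II challenge, 1-h detection, room temperature; signal: Eu-cAMP/anti-cAMP TR-FRET, emission 671 nm; repeats: one well per compound, no replicates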
# MC4R barr agon = human MC4R agonism via beta-arrestin; P32245; U2OS MC4R beta-arrestin complementation, luminescence; percent of melanotan II response, DMSO zero; actives 0.98% (n = 360,000); activation, % at 8.9 µM;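 active = activation above a per-plate cutoff, the mean activation of sample wells on that plate plus 3 SD, cut at about 8% in these data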
# TAAR1 agonist = human TAAR1 agonism; Q96RJ0; CHO RD-HGA16 TAAR1, Fluo-8 calcium fluorescence; vehicle wells 0%, saturating PEA agonist 100%; activation, % at 3 µM; actives 0.99% (n = 360,000);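 active = activation above the mean activation of all test compounds in the run plus 3 SD, cut at about 38% in these data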
#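 Repeats: no replicates (n 1) | Material: CHO-derived RD-HGA16 cells with stable Gα16 and human TAAR1 | Technique: Kinetic Fluo-8 calcium fluorescence | Schedule: 17-24 h seeding, 75 min 37 °C dye, 30 min RT | Evaluation: % activation from peak over basal fluorescence ratio, DMSO-to-PEA scaled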
# m5-HT2A agonist = mouse HTR2A agonism via beta-arrestin recruitment; P35363; CHO-K1 mHTR2A beta-arrestin complementation, luminescence; percent of 30 µM serotonin response; activation, % at 7.6 µM; actives 0.66% (n = 360,000);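 active = activation above a run cutoff, the mean activation of all tested compounds plus 3 SD, cut at about 14% in these data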
# Target sequence (P35363 whole entry, looked up): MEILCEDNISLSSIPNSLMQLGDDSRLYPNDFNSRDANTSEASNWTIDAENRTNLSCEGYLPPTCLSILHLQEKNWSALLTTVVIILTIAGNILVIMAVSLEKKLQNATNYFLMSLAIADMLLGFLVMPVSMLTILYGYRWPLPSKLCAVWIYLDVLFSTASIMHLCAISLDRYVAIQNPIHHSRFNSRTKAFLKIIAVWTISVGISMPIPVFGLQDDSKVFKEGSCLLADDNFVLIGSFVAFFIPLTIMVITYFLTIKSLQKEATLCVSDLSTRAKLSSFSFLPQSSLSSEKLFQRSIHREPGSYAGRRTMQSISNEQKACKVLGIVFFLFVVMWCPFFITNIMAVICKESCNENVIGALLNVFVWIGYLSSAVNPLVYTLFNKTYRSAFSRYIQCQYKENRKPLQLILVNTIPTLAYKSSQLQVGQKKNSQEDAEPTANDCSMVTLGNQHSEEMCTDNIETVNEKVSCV
# TAAR1 antag = human TAAR1 antagonism; actives 1.5% (n = 360,000); inhibition, % at 3 µM; Q96RJ0; AID 624466; CHO RD-HGA16 TAAR1, Fluo-8 calcium fluorescence, antagonist;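 active = inhibition above a per-plate cutoff, the mean inhibition of test compounds on that plate plus 3 SD, cut at about 49% in these data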
#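 Material: CHO RD-HGA16 cells bearing hTAAR1; compound dosing: one-point dosing, 3 µM nominal final; schedule: dye loading 75 min at 37 °C, then 30 min room temperature; measured by: calcium fluorescence with Fluo-8; control set: vehicle and agonist controls; replication: n of 1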
# Beta2AR agonist = activates human beta-2 adrenergic receptor causing internalization; Am2.2-beta2AR cells, FAP receptor internalization, flow cytometry; actives 0.43% (n = 340,000); response, % (test concentration not listed);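 active = response above a set limit, near 3 SD of response in nonfluorescent compounds, cut at about 42% in these data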
# TAAR1 nonsel count = nonselective antagonism, TAAR1 counter-screen. shares compounds with TAAR1 antag. counterscreen cell line, calcium fluorescence, antagonist mode. inhibition, % at 3 µM. actives 77% (n = 2,400). AID 651780; in the data active = inhibition above about 22%;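 note: CHO-Ga16 host cells stimulated with ATP at an EC80 level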
# TAAR1 ant conf = confirmation of human TAAR1 antagonists | actives 40% (n = 2,400) | TAAR1-expressing cells, fluorescence antagonist read-out | shares compounds with TAAR1 antag | inhibition, % at 3 µM | AID 651785; in the data active = inhibition above about 49%;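 note: CHO-Ga16 host cells challenged with agonist PEA near its EC80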
# Ga16 nonsel ag = counter-screen for TAAR1 antagonists: nonselective Ga16 agonists | shares compounds with TAAR1 antag | Ga16-expressing cells, calcium fluorescence, agonist counterscreen | activation, % at 3 µM | actives 18% (n = 2,400); in the data active = activation above about 12%
# TAAR1 ag counter = TAAR1 agonism, antagonist counter-screen. hTAAR1 cell line, fluorescence activation, agonist mode. activation, % at 3 µM. actives 2% (n = 2,400). AID 651955. shares compounds with TAAR1 antag; in the data active = activation above about 37%;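 note: CHO cells stably expressing TAAR1 with calcium dye readout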
# Numbers stand for hits; n = inactive; x = no result given. An excerpt weighted towards active compounds, which were near 4.3% of everything screened.
SMILES,MC4R antagonist,MC4R barr agon,TAAR1 agonist,m5-HT2A agonist,TAAR1 antag,Beta2AR agonist,TAAR1 nonsel count,TAAR1 ant conf,Ga16 nonsel ag,TAAR1 ag counter
O=S(=O)(c1ccc(NC(=S)NN=Cc2ccccc2O)cc1)N1CCCCC1,n,n,n,n,89.9,n,40.1,89.2,n,n
CCc1ccc(OCC(=O)Nc2ccc3oc(=O)ccc3c2)cc1,n,n,n,n,n,n,x,x,x,x
Cc1ccc(C(=O)NC(=S)NNC(=O)COc2ccccc2C)cc1,n,n,n,n,n,n,x,x,x,x
CC1CCCCC1NC(=O)c1ccc(-n2cncn2)cc1 (configuration not stated),n,n,n,n,93,n,n,n,n,n
O=C(c1cc(-c2cccc(O)c2)on1)N1CCCCC1,n,n,n,n,n,n,x,x,x,x
O=[N+]([O-])c1cc2c(ccc3occc32)o1,x,x,n,x,n,x,x,x,x,x
COc1ccc(CNC(=O)C(c2ccco2)N(C(=O)c2ccccn2)c2ccccc2)cc1 (configuration not stated),n,n,n,n,64.0,n,22.2,n,n,n
COc1ccc(Nc2nc(-c3cccs3)nc3ccccc23)cc1S(=O)(=O)N1CCOCC1,n,n,n,n,70.6,n,30.5,49.3,n,n
CC[C@@H](C)[C@@H](C(=O)N1CCN(C(=O)OC(C)(C)C)CC1)n1cc(CCCCNC(=O)OC(C)(C)C)nn1,n,n,n,n,68.9,n,42.1,61.1,12.8,n
O=C(NCCCCC(NC(=O)c1ccccc1)C(=O)O)OCc1ccccc1 (configuration not stated),x,x,n,x,n,x,x,x,x,x
COc1ccc(-c2csc(NC(=S)NC(=O)/C=C/c3ccco3)n2)cc1OC,n,9.1,n,n,63.2,n,29.3,56.6,n,n
CSc1ncccc1C(=O)OCC(=O)N1CCCC1,n,n,n,n,101,n,n,n,n,n
C[C@@]12C(=O)N(Cc3ccc(-c4ccccc4)cc3)CC(=O)N1[C@H](/C=C/c1ccccc1)[C@@H]1C(=O)N(c3ccccc3)C(=O)[C@@H]12,n,n,n,n,54,n,30,n,n,n
C#CCNc1cccc2c1S(=O)(=O)N[C@H](C)CO2,x,x,n,x,n,x,x,x,x,x
COC(=O)C1=C(C)N(Cc2cccc(C(F)(F)F)c2)C(=NCc2cc(OC)c(OC)c(OC)c2)NC1c1cccc(F)c1 (configuration not stated),x,x,n,x,n,x,x,x,x,x
O=[N+]([O-])c1ccc(C=NNc2ccccc2)cc1,n,n,n,n,n,n,x,x,x,x
NC(=O)c1cccc(-c2coc3c(C(=O)NCCc4ccccc4)cccc23)c1,n,n,n,n,64,x,36,n,n,n
O=C(CN(c1cccc([N+](=O)[O-])c1)S(=O)(=O)c1ccccc1)NCc1cccnc1,n,n,n,n,n,n,x,x,x,x
CC(OC(=O)CCNS(=O)(=O)c1ccccc1)C(=O)Nc1ccc(S(=O)(=O)N2CCCCC2)cc1 (configuration not stated),n,n,n,n,n,n,x,x,x,x
O=C1NC(=S)N/C1=C\c1ccc(N2CCOCC2)cc1,n,n,n,n,n,n,x,x,x,x
O=C(C1=C[C@@H](c2coc3ccccc3c2=O)C[C@@H](OCc2ccc(CO)cc2)O1)N1CCN(Cc2ccc3c(c2)OCO3)CC1,n,n,n,n,n,n,x,x,x,x
COc1ccc(C(=O)Nc2cc(C)nn2-c2nc3ccccc3[nH]2)c(OC)c1,n,n,n,n,n,n,x,x,x,x
CSCCC(NS(=O)(=O)c1ccc2c(c1)OCCO2)C(=O)N(C)Cc1ccc(C)cc1 (configuration not stated),n,n,n,n,63.2,n,23.2,n,n,n
CC1Nc2ncnc(N3CCN(c4ccccc4)CC3)c2N(Cc2ccccc2)C1=O (configuration not stated),n,n,n,n,50,n,22,n,n,n
COc1ccc(C(=O)N2N=C(c3cccc(NS(C)(=O)=O)c3)CC2c2cccs2)cc1 (configuration not stated),n,n,n,n,60.6,n,31.4,n,n,n
SMILES,MC4R antagonist,MC4R barr agon,TAAR1 agonist,m5-HT2A agonist,TAAR1 antag,Beta2AR agonist,TAAR1 nonsel count,TAAR1 ant conf,Ga16 nonsel ag,TAAR1 ag counter
CCN(CC)c1ccc(NC(=O)/C=C/c2cc(Br)ccc2OC)cc1,n,n,n,n,74.2,n,n,n,n,n
COc1cc2c(cc1OC)C(C1(O)CCCCC1)NCC2 (configuration not stated),n,n,n,n,n,n,x,x,x,x
O=C(Nc1ccc(N2CCN(C(=O)c3ccccc3)CC2)cc1)c1cc2ccccc2o1,n,n,n,n,77.0,n,44.0,62.0,n,n
O=C(OCC(=O)N(Cc1ccccc1)Cc1ccccc1)c1ccccc1NCCO,n,n,n,n,69.9,n,34.5,51.3,n,n
O=c1nc(N2CCCCCC2)nc(N2CCCCCC2)[nH]1,n,n,n,n,n,n,x,x,x,x
COc1ccccc1CNC(=O)C(Cc1c[nH]c2ccccc12)NC(=O)OCc1ccccc1 (configuration not stated),n,n,n,n,62.7,n,n,n,n,n
O=C(CCc1ccccc1)c1c(O)cc(O)cc1O,n,n,n,n,67.8,n,24.6,n,n,n
COc1ccc(CCn2c(C)cc3c(c2=O)C(c2ccc4c(c2)OCO4)C(C#N)=C(N)O3)cc1OC (configuration not stated),n,n,n,n,53,n,29,n,n,n
CCOC(=O)c1c(NC(=O)COC)sc(C)c1C,n,n,n,n,n,n,x,x,x,x
